ChEMBL document CHEMBL1129667, “Synthesis and antiviral activity of 2'-deoxy-4'-thio purine nucleosides” (J Med Chem, 1996)

Key:
[1] = test system: IM-9; assay: Cytotoxic activity of compound against growing cultures of human leukemicB-cell line IM-9 at 100 uM; type: functional
[2] = test system: CCRF-CEM; assay: Cytotoxic activity of compound against growing cultures of human leukemic T-cell lines CEM 100 uM; type: functional
[3] = species on record: Homo sapiens; assay: Inhibitory activity of compound against hepatitis B virus (HBV) in growing cultures of 2.2.15 cells; type: functional, cell-based; conditions: HepG2 2.2.15
Outline: (§1)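 Growing cultures of 2.2.15 cells, used for both antiviral effect and cytotoxicity. IC50 and CC50 each come from five compound concentrations encompassing the value. Data are means of four replicate samples.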

[4] = test system: MRC5; assay: Cytotoxic activity of compound against uninfected MRC5 cells; type: functional; conditions: Homo sapiens
Outline: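 Uninfected MRC5 monolayers given the same six compound concentrations in triplicate and incubated 5 days. Minimum cytotoxic dose estimated by microscopic examination.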

[5] = test system: MRC5; assay: Inhibitory activity of compound against human cytomegalovirus (HCMV) strain AD169 in monolayers of MRC5 cells; type: functional, cell-based
Outline: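 MRC5 human embryonic lung monolayers infected with HCMV AD169 at ca. 0.01 infectious particles/cell. Compound added at six concentrations, each in triplicate, then incubated 5 days. IC50 estimated from well HCMV DNA measured by blotting and quantitative specific DNA hybridization. Reported value is the mean of at least two determinations done at different times.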

[6] = species on record: Homo sapiens; assay: Cytotoxic activity of compound against uninfected 2.2.15 cells.; type: functional; conditions: HepG2 2.2.15; outline: as §1
[7] = test system: MOLT-4; assay: Cytotoxic activity of compound against growing cultures of human leukemic T-cell lines Molt-4 100 uM; type: functional
[8] = test system: CCRF-CEM; assay: Cytotoxic activity of compound against growing cultures of human leukemic T-cell lines CEM at 100 uM; type: functional
[9] = test system: MOLT-4; assay: Cytotoxic activity of compound against growing cultures of human leukemic T-cell lines Molt-4 at 100 uM; type: functional
[10] = test system: CCRF-CEM; assay: Cytotoxic activity of compound against growing cultures of human leukemic T-cell lines CEM; type: functional
Outline: (§2)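 Growing cultures of the human leukemic line (T-cell CEM or Molt 4; B-cell IM-9). CC50 taken from five compound concentrations spanning the CC50. Data are means of three replicate samples.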

[11] = test system: MOLT-4; assay: Cytotoxic activity of compound against growing cultures of human leukemic T-cell lines Molt-4; type: functional; outline: as §2
[12] = test system: IM-9; assay: Cytotoxic activity of compound against growing cultures of human leukemicB-cell line IM-9; type: functional; outline: as §2

| Structure (SMILES) | CC50 [1] | CC50 [2] | IC50 [3] | CC50 [4] | IC50 [5] | CC50 [6] | CC50 [7] | Control [1] | Control [8] | Control [9] | CC50 [10] | CC50 [11] | CC50 [12] |
| --- | --- | --- | --- | --- | --- | --- | --- | --- | --- | --- | --- | --- | --- |
| Nc1nc(Cl)c2ncn(C3CC(O)C(CO)S3)c2n1 (stereo unspecified) | 42 µM | 10 µM | 0.001 µM | 2 µM | 0.1 µM | > 0.2 µM | 3.8 µM |  |  |  |  |  |  |
| CCCNc1nc(N)nc2c1ncn2C1CC(O)C(CO)S1 (stereo unspecified) |  |  | 0.061 µM | > 50 µM | 2 µM | > 0.2 µM |  | 92% | 68% | 52% |  |  |  |
| C=CCNc1nc(N)nc2c1ncn2C1CC(O)C(CO)S1 (stereo unspecified) |  |  | 0.058 µM | > 200 µM | 1.5 µM | > 0.2 µM |  | 67% |  |  | 60 µM | 40 µM |  |
| CSc1nc(N)nc2c1ncn2C1CC(O)C(CO)S1 (stereo unspecified) |  |  | 0.45 µM | > 20 µM | 2 µM | > 200 µM |  | 88% | 78% | 73% |  |  |  |
| Nc1nc(N2CCCCC2)c2ncn(C3CC(O)C(CO)S3)c2n1 (stereo unspecified) |  |  | 4 µM | > 200 µM | 6 µM | > 200 µM |  | 88% | 80% | 77% |  |  |  |
| COc1nc(N)nc2c1ncn2C1CC(O)C(CO)S1 (stereo unspecified) |  |  | 0.0025 µM | > 5 µM | 0.062 µM | 14 µM |  |  |  |  | 8 µM | 2 µM | 5 µM |
| Nc1nc(O)c2ncn(C3CC(O)C(CO)S3)c2n1 (stereo unspecified) |  |  | 0.002 µM | 2 µM | 0.06 µM | 13 µM |  |  |  |  | 9 µM | 14 µM | 4 µM |
| Nc1nc(N2CCCC2)c2ncn(C3CC(O)C(CO)S3)c2n1 (stereo unspecified) |  |  | 0.85 µM | > 200 µM | 10 µM | > 200 µM |  | 99% | 71% | 112% |  |  |  |
| Nc1nc(OCC2CC2)c2ncn(C3CC(O)C(CO)S3)c2n1 (stereo unspecified) |  |  | 0.035 µM | > 20 µM | 0.6 µM | > 0.2 µM |  |  |  |  | 41 µM | 13 µM | 61 µM |
| CCN(C)c1nc(N)nc2c1ncn2C1CC(O)C(CO)S1 (stereo unspecified) |  |  | 0.19 µM | > 20 µM | 2 µM | > 200 µM |  | 85% | 69% | 77% |  |  |  |
| CC(C)Nc1nc(N)nc2c1ncn2C1CC(O)C(CO)S1 (stereo unspecified) |  |  | 0.3 µM | > 100 µM | 4 µM | > 200 µM |  | 90% | 80% | 77% |  |  |  |
| Nc1nc(NC2CC2)c2ncn(C3CC(O)C(CO)S3)c2n1 (stereo unspecified) |  |  | 0.0072 µM | 15 µM | 0.2 µM | 77 µM |  | 78% | 68% | 11% |  |  |  |
| CN(c1nc(N)nc2c1ncn2C1CC(O)C(CO)S1)C1CC1 (stereo unspecified) |  |  | 0.3 µM | > 20 µM | 2 µM | 101 µM |  | 72% | 58% |  |  | 100 µM |  |
